Legend:
Left cardiac atrium [1] = test: Antiarrhythmic activity in 50 Hz sinusoidal alternating current-induced guinea pig left atrium arrhythmias model assessed as increase in threshold of ac-arrhythmia at 1 x 10^-4 M measured for every 30 mins relative to control; format: functional, Cavia porcellus; conditions: dose 1 10^-4M, 0.5 h, at 100 µM
Procedure, shortened: (§1)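 Guinea pig left atria mounted between platinum field electrodes in modified Krebs-Henseleit (pH 7.4, 95% O2–5% CO2, 35 °C), isometric force recorded. 50 Hz sinusoidal AC of rising strength applied; current intensity (mA/cm²) producing extra beats taken as ac-arrhythmia threshold. Stabilized 60 min, then compounds added cumulatively every 30 min.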

Left cardiac atrium [2] = test: Antiarrhythmic activity in 50 Hz sinusoidal alternating current-induced guinea pig left atrium arrhythmias model assessed as increase in threshold of ac-arrhythmia measured for every 30 mins relative to control; format: functional, tissue-based; conditions: Cavia porcellus, 0.5 h
Left cardiac atrium [3] = test: Negative inotropic activity in guinea pig left atrium assessed as decrease in 1 Hz driven developed tension at 1 x 10^-5 M relative to control; format: tissue-based, Cavia porcellus; parameters: scale not given: the % may be the effect or the level left; conditions: 10 µM, dose 1 10^-5M
Procedure, shortened: (§2)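 Guinea pig left atria paced at 1 Hz (rectangular pulses 0.6–0.8 ms, […]) in PSS, pH 7.4, 35 °C, 95% O2–5% CO2. Isometric developed tension recorded. Cumulative concentrations 0.01–100 μM in PSS, each added after steady state. Change expressed as percent of control (n = 5–6).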

Left cardiac atrium [4] = test: Negative inotropic activity in guinea pig left atrium assessed as decrease in 1 Hz driven developed tension; format: tissue-based; conditions: Cavia porcellus
Right cardiac atrium [5] = test: Negative chronotropic activity in guinea pig spontaneously beating right atrium assessed as decrease in atrial rate; format: tissue-based; conditions: Cavia porcellus
Procedure, shortened: (§3)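 Spontaneously beating guinea pig right atria in PSS, pH 7.4, 35 °C, gassed with 95% O2–5% CO2. Isometric recording of rate and developed force. Compounds added cumulatively, 0.01–100 μM, each after steady state. Percent change from control; rate data n = 7–8. EC50 by probit analysis.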

Aorta = test: Inhibition of calcium-induced contraction in K+-depolarized guinea pig aortic strips at 1 x 10^-4 M relative to control; format: tissue-based; conditions: Cavia porcellus, dose 1 10^-4M
Procedure, shortened: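 Helicoidal guinea pig aortic strips at 1 g resting force in PSS at 35 °C, contracted with 80 mM KCl (K+ replacing Na+). At plateau (about 45 min), compounds added cumulatively, 0.1–100 μM.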

Ileum [6] = test: Inhibition of calcium-induced contraction in K+-depolarized guinea pig longitudinal smooth muscle at 1 x 10^-4 M relative to control; format: tissue-based; conditions: Cavia porcellus, dose 1 10^-4M
[7] = Toxicity in mouse assessed as motor coordination impairment by measuring number of falls from rotarod at 25 mg/kg, ip measured after 30 mins by rotarod test; format: organism-based; conditions: in vivo, 0.5 h
[8] = Toxicity in mouse assessed as motor coordination impairment by measuring number of falls from rotarod at 25 mg/kg, ip measured after 45 mins by rotarod test; format: organism-based; conditions: in vivo
[9] = Toxicity in mouse assessed as motor coordination impairment by measuring number of falls from rotarod at 50 mg/kg, ip measured after 30 mins by rotarod test; format: organism-based; conditions: in vivo, 0.5 h
[10] = Toxicity in mouse assessed as motor coordination impairment by measuring number of falls from rotarod at 50 mg/kg, ip measured after 45 mins by rotarod test; format: organism-based; conditions: in vivo
[11] = Binding affinity to P-gp in dog MDCK-MDR1 cells using calcein-AM as substrate at 100 uM after 30 mins by fluorescence analysis; format: ADME, cell-based, Canis lupus familiaris; conditions: mdck-mdr1, 0.5 h
Procedure, shortened: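 MDCK-MDR1 cells, 50,000/well, grown to confluence overnight. Compounds in medium incubated 30 min at 37 °C. Calcein-AM then added at 2.5 μM final for 30 min. Cells washed with ice-cold PBS; fluorescence read at 485/535 nm against untreated basal level.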

Left cardiac atrium [12] = test: Negative inotropic activity in guinea pig left atrium assessed as decrease in 1 Hz driven developed tension at 1x 10^-4 M relative to control; format: ADME, tissue-based, Cavia porcellus; parameters: scale not given: the % may be the effect or the level left; conditions: 100 µM, dose 1 10^-4M; procedure, shortened: as §2
Right cardiac atrium [13] = test: Negative chronotropic activity in guinea pig spontaneously beating right atrium assessed as decrease in atrial rate at 1 x 10^-4 M relative to control; format: ADME, tissue-based, Cavia porcellus; parameters: scale not given: the % may be the effect or the level left; conditions: 100 µM, dose 1 10^-4M; procedure, shortened: as §3
Ileum [14] = test: Inhibition of calcium-induced contraction in K+-depolarized guinea pig longitudinal smooth muscle; format: tissue-based; conditions: Cavia porcellus
[15] = Toxicity in mouse assessed as motor coordination impairment by measuring number of falls from rotarod at 25 mg/kg, ip measured after 60 mins by rotarod test; format: organism-based; conditions: in vivo, 1 h
[16] = Toxicity in mouse assessed as motor coordination impairment by measuring number of falls from rotarod at 50 mg/kg, ip measured after 60 mins by rotarod test; format: organism-based; conditions: in vivo, 1 h
HepG2 [17] = test: Cytotoxicity against human HepG2 cells at EC50 concentration incubated for 2 hrs by MTT assay; format: cell-based; conditions: hepg2, 2 h
Procedure, shortened: (§4)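 HepG2 cells in DMEM with 10% FBS at 37 °C, 5% CO2, grown to 70% confluence. 10^4 cells/well treated in serum-free medium for 2 h. MTT at 0.5 mg/mL for 2 h, formazan dissolved in DMSO, absorbance read at 570 nm. Viability as percent of control MTT reduction; sextuplicate, repeated twice.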

HepG2 [18] = test: Cytotoxicity against human HepG2 cells at 10 times of EC50 concentration incubated for 2 hrs by MTT assay; format: cell-based; conditions: hepg2, 2 h; procedure, shortened: as §4
Left cardiac atrium [19] = test: Antiarrhythmic activity in 50 Hz sinusoidal alternating current-induced guinea pig left atrium arrhythmias model assessed as increase in threshold of ac-arrhythmia at 1 x 10^-5 M measured for every 30 mins relative to control; format: functional, Cavia porcellus; conditions: dose 1 10^-5M, 0.5 h, at 10 µM; procedure, shortened: as §1
Left cardiac atrium [20] = test: Negative inotropic activity in guinea pig left atrium assessed as decrease in 1 Hz driven developed tension at 1 x 10^-7 M relative to control; format: ADME, tissue-based, Cavia porcellus; parameters: scale not given: the % may be the effect or the level left; conditions: 0.1 µM, dose 1 10^-7M; procedure, shortened: as §2
Right cardiac atrium [21] = test: Negative inotropic activity in guinea pig spontaneously beating right atrium assessed as decrease in developed tension at 5 x 10^-6 M relative to control; format: ADME, tissue-based, Cavia porcellus; parameters: scale not given: the % may be the effect or the level left; conditions: 5 µM, dose 5 10^-6M; procedure, shortened: as §3
Right cardiac atrium [22] = test: Negative inotropic activity in guinea pig spontaneously beating right atrium assessed as decrease in developed tension; format: ADME, tissue-based; conditions: Cavia porcellus
Procedure, shortened: (§5)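 Isometric recording of rate and developed force. Compounds added cumulatively, 0.01–100 μM, each after steady state. Percent change from control; rate data n = 7–8. EC50 by probit analysis.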

Right cardiac atrium [23] = test: Negative chronotropic activity in guinea pig spontaneously beating right atrium assessed as decrease in atrial rate at 1 x 10^-5 M relative to control; format: ADME, tissue-based, Cavia porcellus; parameters: scale not given: the % may be the effect or the level left; conditions: 10 µM, dose 1 10^-5M; procedure, shortened: as §5
Ileum [24] = test: Inhibition of calcium-induced contraction in K+-depolarized guinea pig longitudinal smooth muscle at 1 x 10^-5 M relative to control; format: tissue-based; conditions: Cavia porcellus, dose 1 10^-5M
[25] = Binding affinity to P-gp in dog MDCK-MDR1 cells using calcein-AM as substrate after 30 mins by fluorescence analysis; format: ADME, cell-based; conditions: Canis lupus familiaris, MDCK-MDR1, 0.5 h
Left cardiac atrium [26] = test: Potency index, ratio of mexiletine EC50 to test compound EC50 for antiarrhythmic activity in guinea pig left atrium model of current induced arrhythmias assessed as increase in threshold of ac-arrhythmia; format: functional, Cavia porcellus
Left cardiac atrium [27] = test: Potency index, ratio of mexiletine EC50 to test compound EC50 for negative inotropic activity in guinea pig left atrium assessed as decrease in developed tension; format: ADME, tissue-based, Cavia porcellus
Ileum [28] = test: Inhibition of calcium-induced contraction in K+-depolarized guinea pig longitudinal smooth muscle at 5 x 10^-5 M relative to control; format: tissue-based; conditions: Cavia porcellus, dose 5 10^-5M

SMILES	Activity (Left cardiac atrium [1])	EC50 (Left cardiac atrium [2])	Activity (Left cardiac atrium [3])	EC50 (Left cardiac atrium [4])	EC50 (Right cardiac atrium [5])	inhibition at 100 µM (Aorta)	inhibition at 100 µM (Ileum [6])	Activity [7]	Activity [8]	Activity [9]	Activity [10]	Activity [11]	IC50 (Ileum [14])	Activity [15]	Activity [16]	Activity (HepG2 [17])	Activity (HepG2 [18])	Activity (Left cardiac atrium [19])	Activity (Right cardiac atrium [21])	EC50 (Right cardiac atrium [22])	other results
Cc1cccc(C)c1OCC(C)N.Cl (stereo not given) [MEXILETINE HYDROCHLORIDE]	64%	11600 nM	90%	45 nM	14 nM	5%	81%	1.3	0.8	3.8	3.5	Not Active	–	–	–	–	–	–	–	–	–
Cc1cccc(C)c1OCC(N)C(C)C.Cl (stereo not given)	145%	18400 nM	–	21 nM	13100 nM	11%	88%	2.6	2.2	3	2.1	Not Active	19600 nM	1.1	1	Non-Toxic	Non-Toxic	–	–	–	Activity (Left cardiac atrium [12]): 84%; Activity (Right cardiac atrium [13]): 55%
Cc1cccc(C)c1OCC(N)Cc1ccccc1.Cl (stereo not given)	–	4360 nM	–	12 nM	–	33%	–	2.9	1.9	4.4	3.5	–	3600 nM	1.2	1.3	Non-Toxic	Non-Toxic	169%	57%	66 nM	Activity (Left cardiac atrium [20]): 79%; Activity (Right cardiac atrium [23]): 24%; inhibition at 10 µM (Ileum [24]): 73%; EC50 [25]: 8400 nM; Ratio EC50 (Left cardiac atrium [26]): 2.7; Ratio EC50 (Left cardiac atrium [27]): 4
Cc1cccc(C)c1OCC(N)C(C)(C)C.Cl (stereo not given)	–	2110 nM	92%	42 nM	–	38%	–	2.7	1.7	3.1	1.8	Not Active	10700 nM	0.8	1.2	Non-Toxic	Non-Toxic	71%	77%	1020 nM	Activity (Right cardiac atrium [23]): 7%; inhibition at 50 µM (Ileum [28]): 73%

Reference: ChEMBL document CHEMBL4715731, “Synthesis, antiarrhythmic activity, and toxicological evaluation of mexiletine analogues” (Eur J Med Chem, 2016)
